Rows were chosen to be rich in hits. Some 3.5% of all compounds tested hit in one or more screens of this group.
MrgX1 allo act: human MrgX1 positive allosteric modulation, primary screen. B-score at 10 µM. actives 0.63% (n = 310,000). AID 588675. MrgX1-HEK293, Fluo-4 calcium flux, FDSS; stronger effect = higher value. Q96LB2;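 active means plate-corrected calcium response at least 3 library SD above typical, normal starting fluorescence, not activating the receptor alone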;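 further: compound read alongside a low EC10 to EC30 dose of BAM8-22 agonist; peak minus trough fluorescence over baseline measured at the second addition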
Target sequence (Q96LB2 whole entry, looked up): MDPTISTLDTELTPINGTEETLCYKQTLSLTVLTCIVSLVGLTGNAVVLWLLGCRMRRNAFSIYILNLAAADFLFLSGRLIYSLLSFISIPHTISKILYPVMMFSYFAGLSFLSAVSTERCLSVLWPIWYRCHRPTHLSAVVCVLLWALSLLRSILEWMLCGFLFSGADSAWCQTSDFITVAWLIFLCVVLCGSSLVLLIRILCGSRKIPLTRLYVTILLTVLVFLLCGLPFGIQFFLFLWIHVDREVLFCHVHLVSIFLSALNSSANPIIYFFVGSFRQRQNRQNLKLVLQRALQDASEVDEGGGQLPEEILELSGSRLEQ
MrgX1 antag: antagonists of human MrgX1 receptor. B-score at 10 µM. actives 1.3% (n = 310,000). MRGX1-HEK293 calcium flux, Fluo-4, BAM8-22 antagonism; stronger effect = lower value. AID 588676;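 active means calcium-response B-score plate-corrected more than 3 library SD below zero, starting fluorescence within 5 deviations, no agonist response on first addition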;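 further: peak minus trough fluorescence over baseline after final BAM8-22 challenge near maximal dose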
RGS4 pot: RGS4 potentiation or activation. B-score at 10 µM. HEK293 M3R/inducible RGS4, carbachol calcium flux Fluo4; stronger effect = lower value. actives 0.92% (n = 310,000);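 active means B-score of the integrated calcium signal more than 4 SD below the library mean, with starting fluorescence not abnormally high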;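 further: negative B-score means reduced calcium response which marks RGS4 activation or potentiation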
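Also added: carbachol at ECmax as muscarinic agonist stimulus; Assay system: HEK293 cells with stable M3R and inducible RGS4; Timing: overnight RGS4 induction, 30 min dye load 37 °C, 20 min compound RT; Measured by: Fluo4-AM (2 µM) calcium-flux fluorescence, kinetic read.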
RGS4 block: inhibitors of human RGS4; HEK293 M3R/RGS4 inducible, Fluo-4 calcium flux; stronger effect = higher value; triggered by carbachol at its EC20; B-score at 10 µM; actives 0.45% (n = 310,000);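 active means B-score, a plate-corrected calcium signal, over three deviations above library mean, with baseline fluorescence within five deviations of library mean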;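 further: RGS4 expression induced by doxycycline in cells with stable M3 receptor; B-score is computed from the integrated fluorescence ratio over baseline after carbachol; higher B-score means a larger calcium signal and so more RGS4 inhibition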
Target sequence (P49798 whole entry, looked up): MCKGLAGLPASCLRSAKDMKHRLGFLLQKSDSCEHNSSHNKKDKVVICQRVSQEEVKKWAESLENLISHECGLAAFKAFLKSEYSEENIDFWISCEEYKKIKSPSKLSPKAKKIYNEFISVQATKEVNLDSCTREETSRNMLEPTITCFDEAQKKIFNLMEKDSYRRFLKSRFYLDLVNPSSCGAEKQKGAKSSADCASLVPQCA
MrgX1 agonist: agonists of human MrgX1 receptor. AID 588627. B-score at 10 µM. Q96LB2. actives 0.44% (n = 310,000). MrgX1-HEK293 cells, Fluo-4 calcium fluorescence, agonist mode; stronger effect = higher value;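 active means calcium response B-score plate-corrected fluorescence ratio at least 3 library SD, with starting fluorescence B-score inside 5 SD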
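System – MrgX1-expressing HEK293 cells · Incubation – cells plated overnight, dye loaded 0.5 h 37 °C, 0.5 h room temperature · Technique – kinetic Fluo-4 NW fluorescence of intracellular calcium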
The depositor's hits bear a star.

C[N+]1(CC#CC(O)(c2ccccc2)c2ccccc2)CCCC1 was read as MrgX1 allo act inactive, MrgX1 antag inactive, RGS4 pot -8.45*, RGS4 block inactive and MrgX1 agonist inactive.
For Cc1cccc(NC2=C(NCCO)C(=O)c3ccccc3C2=O)c1 the results were MrgX1 allo act inactive, MrgX1 antag -5.5*, RGS4 pot inactive, RGS4 block inactive and MrgX1 agonist inactive.
Screening NC(=O)/C=C\C(=O)Nc1cccc(C(F)(F)F)c1 returned MrgX1 allo act inactive, MrgX1 antag inactive, RGS4 pot inactive, RGS4 block inactive and MrgX1 agonist inactive.
CSc1ccc(CN2CCN(C(=O)c3ccncc3)CC2)cc1 was read as MrgX1 allo act inactive, MrgX1 antag inactive, RGS4 pot inactive, RGS4 block inactive and MrgX1 agonist inactive.
Screening CC[C@H](C)/C=C/C1=CC2=C(Cl)C(=O)[C@@]3(C)OC(=O)C(C(=O)[C@H](C)[C@@H](C)O)=C3C2=CO1 returned MrgX1 allo act 10.4*, MrgX1 antag inactive, RGS4 pot inactive, RGS4 block inactive and MrgX1 agonist inactive.
`CCOC(=O)C1(Cc2ccccc2)CCCN(C(=O)c2cnn(CC)c2)C1` (stereo unspecified) gave MrgX1 allo act inactive, MrgX1 antag inactive, RGS4 pot inactive, RGS4 block inactive and MrgX1 agonist inactive.
`Cc1cc2oc(=O)cc(CN3CCCCC3)c2cc1C(C)C` gave MrgX1 allo act inactive, MrgX1 antag inactive, RGS4 pot inactive, RGS4 block inactive and MrgX1 agonist 50.9*.
For NS(=O)(=O)c1ccc(NC(=S)NC2CC2)cc1 the results were MrgX1 allo act inactive, MrgX1 antag inactive, RGS4 pot inactive, RGS4 block inactive and MrgX1 agonist inactive.
For Cn1c(N)c(C(=O)COC(=O)[C@H](Cc2ccccc2)N2C(=O)c3ccccc3C2=O)c(=O)n(C)c1=O the results were MrgX1 allo act inactive, MrgX1 antag inactive, RGS4 pot inactive, RGS4 block inactive and MrgX1 agonist inactive.
Screening CCCCNc1nc(N(C)c2ccccc2)nc(-n2ccnc2)n1 returned MrgX1 allo act inactive, MrgX1 antag inactive, RGS4 pot inactive, RGS4 block inactive and MrgX1 agonist inactive.
Screening CC(C)[N+](C)(C)CC#CC(O)(c1ccccc1)c1ccccc1 returned MrgX1 allo act inactive, MrgX1 antag inactive, RGS4 pot -7.77*, RGS4 block inactive and MrgX1 agonist inactive.
`COc1ccc(CNC(=O)C(C#N)c2nc3ccccc3nc2N2CCCC2)cc1` (stereo unspecified) gave MrgX1 allo act inactive, MrgX1 antag -5.07*, RGS4 pot inactive, RGS4 block inactive and MrgX1 agonist inactive.
CCn1c(COc2ccccc2)nnc1SCC(=O)NC1CC1 was read as MrgX1 allo act inactive, MrgX1 antag inactive, RGS4 pot inactive, RGS4 block inactive and MrgX1 agonist inactive.
For CCC(=O)Nc1cccc(C(=O)/C=C/c2ccc(F)cc2)c1 the results were MrgX1 allo act inactive, MrgX1 antag inactive, RGS4 pot inactive, RGS4 block inactive and MrgX1 agonist 29.5*.
Cc1ccc(N(Cc2cc3ccccc3[nH]c2=O)C(=O)c2ccco2)c(C)c1 was read as MrgX1 allo act inactive, MrgX1 antag inactive, RGS4 pot inactive, RGS4 block inactive and MrgX1 agonist inactive.
Screening CCOc1ccc2[nH]c(=O)c(CN(Cc3nnnn3Cc3ccco3)C3CCCCC3)cc2c1 returned MrgX1 allo act inactive, MrgX1 antag inactive, RGS4 pot inactive, RGS4 block inactive and MrgX1 agonist 26.6*.
Screening CCc1nnc(NC(=O)CSc2nnc(-c3cc4ccccc4cc3O)n2CC)s1 returned MrgX1 allo act inactive, MrgX1 antag inactive, RGS4 pot inactive, RGS4 block inactive and MrgX1 agonist inactive.
Screening CCOc1ccc(NCc2nnc(SCC(=O)Nc3cc(C)on3)n2-c2ccccc2OC)cc1 returned MrgX1 allo act inactive, MrgX1 antag inactive, RGS4 pot inactive, RGS4 block inactive and MrgX1 agonist inactive.
For CC(C)C(O)(C#CCN1CCCCC1)c1ccccc1 (stereo unspecified) the results were MrgX1 allo act inactive, MrgX1 antag inactive, RGS4 pot -7.19*, RGS4 block inactive and MrgX1 agonist inactive.
O=C(Cn1cc(S(=O)(=O)N2CCCC2)c(S(=O)(=O)N2CCCC2)c1)NCc1ccco1 was read as MrgX1 allo act inactive, MrgX1 antag inactive, RGS4 pot inactive, RGS4 block inactive and MrgX1 agonist inactive.
`Cc1ccc2[nH]c(=O)c(C(c3nnnn3C3CCCC3)N(Cc3cccnc3)Cc3ccco3)cc2c1` (stereo unspecified) gave MrgX1 allo act inactive, MrgX1 antag inactive, RGS4 pot inactive, RGS4 block inactive and MrgX1 agonist inactive.
Screening CC(C)CN1C(=O)/C(=C(/C#N)C(=O)NC2CCCCC2)c2ccccc21 returned MrgX1 allo act 8.17*, MrgX1 antag inactive, RGS4 pot inactive, RGS4 block inactive and MrgX1 agonist inactive.
`COc1ccccc1-n1c(CNC(=O)c2ccco2)n[nH]c1=S` gave MrgX1 allo act inactive, MrgX1 antag inactive, RGS4 pot inactive, RGS4 block inactive and MrgX1 agonist inactive.
For Cc1ccc(/C=C2\Oc3c(ccc(O)c3CN3CCN(CCO)CC3)C2=O)cc1 the results were MrgX1 allo act inactive, MrgX1 antag inactive, RGS4 pot -9.98*, RGS4 block inactive and MrgX1 agonist inactive.
`O=C(NNC(=S)NC(=O)c1ccccc1)c1ccc([N+](=O)[O-])cc1` gave MrgX1 allo act inactive, MrgX1 antag inactive, RGS4 pot inactive, RGS4 block inactive and MrgX1 agonist 76.7*.
Screening O=C(Nc1ncc(S(=O)(=O)c2ccc([N+](=O)[O-])cc2)s1)c1cccc2ccccc12 returned MrgX1 allo act inactive, MrgX1 antag inactive, RGS4 pot -7.65*, RGS4 block inactive and MrgX1 agonist inactive.
`CCOc1cc(S(=O)(=O)N(CC)CC)ccc1Cl` gave MrgX1 allo act inactive, MrgX1 antag inactive, RGS4 pot inactive, RGS4 block inactive and MrgX1 agonist inactive.
For Cc1cc(N/N=C/c2cccc(Cl)c2)nc(NCc2ccccc2)n1 the results were MrgX1 allo act inactive, MrgX1 antag inactive, RGS4 pot -7.67*, RGS4 block inactive and MrgX1 agonist inactive.
Screening CN1CCc2nc3ccc(Cl)cc3c(-c3ccccc3Cl)c2C1 returned MrgX1 allo act inactive, MrgX1 antag inactive, RGS4 pot -8.64*, RGS4 block inactive and MrgX1 agonist inactive.
`CC(=O)Nc1cc2c(cc1Br)OCCO2` gave MrgX1 allo act inactive, MrgX1 antag inactive, RGS4 pot inactive, RGS4 block inactive and MrgX1 agonist inactive.

Screens from PubChem.
